# Experimental data from ChEMBL document CHEMBL1147783, “Synthesis and biological activity of novel 4-phenyl-1,8-naphthyridin-2(1H)-on-3-yl ureas: potent acyl-CoA:cholesterol acyltransferase inhibitor with improved aqueous solubility” (Bioorg Med Chem Lett, 2006).
# Columns and labels:
# [1] = target: T1, Sterol O-acyltransferase 1 (Rattus norvegicus, UniProt O70536); assay: Inhibitory activity against ACAT in rat macrophages
# T1 sequence (O70536 whole entry): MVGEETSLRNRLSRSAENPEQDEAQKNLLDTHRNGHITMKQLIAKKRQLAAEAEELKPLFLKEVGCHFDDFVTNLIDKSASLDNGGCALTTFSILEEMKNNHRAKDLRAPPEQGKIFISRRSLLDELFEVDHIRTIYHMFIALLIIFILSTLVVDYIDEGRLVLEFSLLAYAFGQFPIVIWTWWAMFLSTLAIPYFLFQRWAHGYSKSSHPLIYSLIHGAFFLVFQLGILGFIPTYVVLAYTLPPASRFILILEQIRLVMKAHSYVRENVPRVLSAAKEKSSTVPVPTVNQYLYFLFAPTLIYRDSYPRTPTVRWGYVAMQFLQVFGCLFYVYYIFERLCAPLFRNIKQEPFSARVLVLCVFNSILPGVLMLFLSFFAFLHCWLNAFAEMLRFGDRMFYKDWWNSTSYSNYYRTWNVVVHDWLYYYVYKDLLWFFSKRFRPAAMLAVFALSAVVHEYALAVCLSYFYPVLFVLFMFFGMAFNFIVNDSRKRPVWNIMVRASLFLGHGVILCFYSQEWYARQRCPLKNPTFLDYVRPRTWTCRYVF
# [2] = Solubility in phosphate buffer at pH 2.5; type: physicochemical
# Summary of the method: (§1)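 Solubility was measured at rt in phosphate buffer (5.53% aq citric acid/1.75% aq Na₂HPO₄) adjusted to pH 2.5, 5.5 or 7.4. Dissolved compound was quantified by HPLC.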
# [3] = Solubility in phosphate buffer at pH 5.5; type: physicochemical; summary of the method: as §1
# [4] = Solubility in phosphate buffer at pH 7.4; type: physicochemical; summary of the method: as §1
# [5] = Cmax in mice administered with 30 mg/kg po; type: ADME, organism-based; parameters: dose 30 mg/kg, route oral; conditions: mouse, in vivo
# [6] = Cmax in rabbit administered with 1.0 mg/kg/day for 21 days; type: ADME, organism-based, Oryctolagus cuniculus; parameters: dose 1 mg/kg/day; conditions: in vivo
# Summary of the method: (§2)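 Rabbits were dosed orally at 1.0 mg/kg/day for 21 days. Blood drug levels gave Cmax and AUC over 0–24 h. Serum total cholesterol was measured under the same regimen and expressed relative to control animals.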
# [7] = AUC in rabbit administered with 1.0 mg/kg/day for 21 days; type: ADME, organism-based, Oryctolagus cuniculus; conditions: plasma; summary of the method: as §2
# Oryctolagus cuniculus = assay: Decrease in serum total cholesterol in rabbit administered with 1.0 mg/kg/day for 21 days compared to control; type: ADME, organism-based; parameters: scale not given: the % may be the effect or the level left; conditions: in vivo, 504 h; summary of the method: as §2
Compound,IC50 [1] [nM],solubility [2] [µg/mL],solubility [3] [µg/mL],solubility [4] [µg/mL],Cmax [5] [ng/mL],Cmax [6] [ng/mL],AUC at 504 h [7] [ng·h/mL],Activity (Oryctolagus cuniculus) [%]
CCCCn1c(=O)c(NC(=O)Nc2c(C(C)C)ccnc2C(C)C)c(-c2cccc(OC)c2)c2cccnc21.Cl,5.4,> 1000,19,5,,,,
CCCCn1c(=O)c(NC(=O)Nc2c(C(C)C)ccc(N)c2C(C)C)c(-c2cccc(OC)c2)c2cccnc21.Cl,14,700,1,1,,,,
CCCCn1c(=O)c(NC(=O)Nc2c(C(C)C)cccc2C(C)C)c(-c2cccc(OC)c2)c2cccnc21,11,< 1,< 1,< 1,,,,
CCCCn1c(=O)c(NC(=O)Nc2c(C(C)C)cc(N)cc2C(C)C)c(-c2cccc(OCCCN3CCCCC3)c2)c2cccnc21.Cl.Cl,540,> 1000,180,200,,,,
CCCCn1c(=O)c(NC(=O)Nc2c(C(C)C)cc(CN(CC)CC)cc2C(C)C)c(-c2cccc(OC)c2)c2cccnc21.Cl,680,> 1000,1000,62,,,,
CCCCn1c(=O)c(NC(=O)Nc2c(C(C)C)cc(CN)cc2C(C)C)c(-c2cccc(OC)c2)c2cccnc21.Cl,382,220,23,36,,,,

# Results, then the compound that gave them:
IC50 [1] [nM],solubility [2] [µg/mL],solubility [3] [µg/mL],solubility [4] [µg/mL],Cmax [5] [ng/mL],Cmax [6] [ng/mL],AUC at 504 h [7] [ng·h/mL],Activity (Oryctolagus cuniculus) [%],Compound
> 1000,> 1000,32,30,,,,,CCCCn1c(=O)c(NC(=O)Nc2c(C(C)C)cc(N)cc2C(C)C)c(-c2cccc(OCCO)c2)c2cccnc21.Cl
21,> 1000,14,10,21300,16,39.8,53,CCCCn1c(=O)c(NC(=O)Nc2c(C(C)C)cc(N)cc2C(C)C)c(-c2cccc(OCCCO)c2)c2cccnc21.Cl
61,680,7,5,,,,,CCCCn1c(=O)c(NC(=O)Nc2c(C(C)C)cc(N)cc2C(C)C)c(-c2cccc(OCCCCO)c2)c2cccnc21.Cl
8.3,22,1,< 1,,,,,CCCCn1c(=O)c(NC(=O)Nc2c(C(C)C)cc(N)cc2C(C)C)c(-c2cccc(OC)c2)c2cccnc21.Cl
43,> 1000,19,17,,,,,CCCCn1c(=O)c(NC(=O)Nc2c(C(C)C)ccc(N)c2C(C)C)c(-c2cccc(OCCCO)c2)c2cccnc21.Cl
427,> 1000,200,130,,,,,CCCCn1c(=O)c(NC(=O)Nc2c(C(C)C)cc(N)cc2C(C)C)c(-c2cccc(OCCCN3CCCC3)c2)c2cccnc21.Cl.Cl
452,> 1000,690,640,,,,,CCCCn1c(=O)c(NC(=O)Nc2c(C(C)C)cc(N)cc2C(C)C)c(-c2cccc(OCCCN(CC)CC)c2)c2cccnc21.Cl.Cl
